In the RNAGym collection of RNA variant scans (doi:10.1126/science.aae0568):
Fewer inactive variants are shown than the library holds.

B1: tRNA (parent)
chain: GUUCCGUUGGCGUAAUGGUAACGCGUCUCCCUCCUAAGGAGAAGACUGCGGGUUCGAGUCCCGUACGGAACG

Variants of: B1
Assay: yeast fitness relative to wild type (ratio to wild type); higher = fitter; tRNA-Arg(CCU), competitive growth, 37 C, YPD
Outline: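 Variants of the tRNA-Arg(CCU) gene, chemically synthesised with a 3% per-site mutation rate at 69 sites, were placed at the native genomic locus in Saccharomyces cerevisiae. The pooled strains were competed in YPD at 37°C for 24 hours in six parallel replicates. Gene amplicons from the start population and from each end population were read by 100-nucleotide paired-end sequencing. Darwinian fitness relative to wild type came from changes in genotype frequencies; genotypes needed ≥ 100 starting reads, and estimates < 0.5 were set to 0.5.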

Compared with GUUCCGUUGGCGUUAUGGUAACGCGUCUCCCUCCUAUGGAGAAGACUGCGGGUUCGAGUCCGGUACGGAUCG [A14U A37U C62G A70U], GUUCCGUUGGCGUUAUGGUAACGCGUCUCCCUCCUAAGGUGAAGACUGCGGGUUCGAGUCCCGUACGGAACG [A14U A40U] is higher in yeast fitness: at most 0.5 for the first, 0.597 for the second.

Compared with GUUCCGUUGGCGUUAUGGUAACGCGUCUCCCUCCUAAGGGGAAGACUGCGGGUUCGAGUCCCGUACGGAACG [A14U A40G], GUUCCGUUGGCGUUAUGGUCACGCGUCUCCUUCCUAGGGAGAAGACUGCGGGUUCGAGUCCCGUACGGAACG [A14U A20C C31U A37G] is lower in yeast fitness: 0.707 for the first, at most 0.5 for the second.

GUUCCGUUGGCGUUAUGGUAACGCGUCUCCCUCCUAAGGAGACGACUGCGGGUUCGAGUCCCGUUCGGAACG [A14U A43C A65U] and GUUCCGUUGGCGUUAUGGUAACGCGUCUCCCUCCUAAGGAGUAGACUGCGGGUUCGUGUCCCGUACGGAUCG [A14U A42U A57U A70U] cannot be ordered by yeast fitness: at most 0.5 for the first, at most 0.5 for the second.

GUUCCGUUGGCGUUAUGGUAGCGCGUCUCCCUCCUAAGGAGAAGACUGCGGGUUCGAAUCCCGUACGGAACG [A14U A21G G58A] and GUUCCGUUGGCGUUAUGGUAACGCGUCUCCCUCCUAAGGAGCAGACUGCGGGUACGAGUCCCGUACCGUACG [A14U A42C U54A G67C A69U] cannot be ordered by yeast fitness: at most 0.5 for the first, at most 0.5 for the second.

Going from GUUCCGUUGGCGUUAUGGUGACGCGUCUCCCUCCUAAGGAGAACACUGCGGGUUCGAGUCCCGUACGGAACG [A14U A20G G44C] to GUUCCGUUGGCGUUAUGGUUACGCGUCUCCCUCCUUAGGAGAAGACUGCGGGUUCGAGUCCCGUACGGAACG [A14U A20U A36U], the yeast fitness rises from at most 0.5 to 0.568.

Compared with GUUCCGUUGGCGUUAUGGUAGCGCGUCUCCCUCGUAAGGAGAAGACUGCGGGUUCGUGUCCCGUACGGUACG [A14U A21G C34G A57U A69U], GUUCCGUUGGCGUUAUGGUACCGCGUCUCCCUCCUCAGGAGAAGACUGAGGGUUCGAGUCCCGUAGGGAACG [A14U A21C A36C C49A C66G] is lower in yeast fitness: 0.655 for the first, at most 0.5 for the second.

GUUCCGUUGGCGUUAUGGUAACGCGUCUCCCUCCUAAGGAGAGGACUGUGGGUUCGAGUCCCGUACGGAACG [A14U A43G C49U] and GUUCCGUUGGCGUUAUGGUAACGCGUCUCCCUCCUAAGGCGAAGACUGCGGGUUCGCGUUCCGUACGGAACG [A14U A40C A57C C60U] cannot be ordered by yeast fitness: at most 0.5 for the first, at most 0.5 for the second.

GUUCCGUUGGCGUUAUGGUAGCGCGUCUCCCUCCUAAGCAGAAGGCUGCUGGCUCGAGUCCCGUACGGAACG [A14U A21G G39C A45G G50U U53C] and GUUCCGUUGGCGUUAUGGUAACGCGUCUCCCUCCUAUGGAGAAGACUGCGGGUUCGAGACCCGUACGGAACG [A14U A37U U59A] cannot be ordered by yeast fitness: at most 0.5 for the first, at most 0.5 for the second.

GUUCCGUUGGCGUUAUGGUAACGCGUCUCCCUCCUAAGGCGAAGACUGCGGGUUCGCGUCCCGUACGGAACG [A14U A40C A57C] and GUUCCGUUGGCGUUAUGGUGACGCGUCUCCCUCCUAAGGAGAAGACUGCGGGUUCGAGUCCCGUACGGCACG [A14U A20G A69C] cannot be ordered by yeast fitness: at most 0.5 for the first, at most 0.5 for the second.

GUUCCGUUGGCGUUAUGGUAACGCGUCUCCCUCCUAAGGAGACGAUUGCGGGUUCGAGUCCCGUACGGAACG [A14U A43C C46U] and GUUCCGUUGGCGUUAUGGUAUCGCGUCUCCCUCCUAAGGAGAAGACUGCGGGUUCGACUCCCGUACGGAACG [A14U A21U G58C] cannot be ordered by yeast fitness: at most 0.5 for the first, at most 0.5 for the second.

Compared with GUUCCGUUGGCGUUAUGGUAACGCGUCUCCCUCCUAAGGCGAAGACUGCGGGUUCGAGUCCCGUAAGGAACG [A14U A40C C66A], GUUCCGUUGGCGUUAUGGUAACGCGUCUCCCUCCUACGGAGAAGAUUGCGCGUUCGAGUCCCGUAGGGAACG [A14U A37C C46U G51C C66G] is higher in yeast fitness: at most 0.5 for the first, 0.529 for the second.

GUUCCGUUGGCGUUAUGGUAACGCGUCUCCCUCCUAAGGAGUAGACUGCGGGUUCGAGUCCCGUGCGGCACG [A14U A42U A65G A69C] and GUUCCGUUGGCGUUAUGGUACUGCGUCUCCCUGCUAAGGAGAAGACUGCGGGUUCGUGUGCCGUACGCAACG [A14U A21C C22U C33G A57U C60G G68C] cannot be ordered by yeast fitness: at most 0.5 for the first, at most 0.5 for the second.

Compared with GUUCCGUUGGCGUUAUGGUAACGCGUCUCCCUCCUUAAGAGAAGACUGCGGGUACGAGUCCCGUACGGAACG [A14U A36U G38A U54A], GUUCCGUUGGCGUUAUGGUCACGCGUCUCCGUCCUAAGGAGAAGACUGCGGGUUCGAGUCCCGUAAGGAACG [A14U A20C C31G C66A] is lower in yeast fitness: 0.536 for the first, at most 0.5 for the second.

First: GUUCCGUUGGCGUUAUGGUAGCGCGUCUCCCUCCUAAGCAGAAGGCUGCGGGUUCGAGUCCCGUACGGAACG [A14U A21G G39C A45G]
Second: GUUCCGUUGGCGUUAUGGUCACGCGUCCCCCUCCUAAGGAGAAGAUUGCGGGUUCGAAUCCCGUACGGAACG [A14U A20C U28C C46U G58A]
The yeast fitness of the first is lower: at most 0.5 for the first, 0.678 for the second.

GUUCCGUUGGCGUUAUGGUAACGCGUCUCCCUCCUAUGGAGAAGACUGCGGGUUCGAGUCCCGUAUGGAACG [A14U A37U C66U] and GUUCCGUUGGCGUUAUGGUAACGCGUCUCCCUCCUAAGGAGCAGAAUGCGGGUUCGAGUCCCGUACGGAACG [A14U A42C C46A] cannot be ordered by yeast fitness: at most 0.5 for the first, at most 0.5 for the second.

Going from GUUCCGUUGGCGUUAUGGUAACGCGUCUCCCUCCUAGGGAGAACCCUGCAGGUUGGAGUCCCGUAAGGAACG [A14U A37G G44C A45C G50A C55G C66A] to GUUCCGUUGGCGUUAUGGUAACGCGUCUCCCUCCUGAGGGGAAGACUGCGGGUUCGAGUCCCGUACGGAACG [A14U A36G A40G], the yeast fitness falls from 0.539 to at most 0.5.

GUUCCGUUGGCGUUAUGGUAACGCGUCUCCCUCCUAUGGAGAAGACUGCGGGUUCGAGUCGUGUACGGAACG [A14U A37U C61G C62U] and GUUCCGUUGGCGUUAUGGUUACGCGUCUCCCUCCUAAGGAGGAGACUGCGGGUUCGAGUCCCGUCCGGCGCG [A14U A20U A42G A65C A69C A70G] cannot be ordered by yeast fitness: at most 0.5 for the first, at most 0.5 for the second.

GUUCCGUUGGCGUUAUGGUCACGCGUUUCCCUCCCAAGGAGAAGACUACGGGUUCGAGUCCCGUACGGAUCG [A14U A20C C27U U35C G48A A70U] and GUUCCGUUGGCGUUAUGGUAACGCGUCUCCCUCCUAAGGGGAAGACUGCGGGUUCGAGUCCGGUACGGAACG [A14U A40G C62G] cannot be ordered by yeast fitness: at most 0.5 for the first, at most 0.5 for the second.

First: GUUCCGUUGGCGUUAUGGUACCGCGUCUUCCUCCUAAGGAGAAGACUGCGGGUUCGAGUCCCGUACGGAACG [A14U A21C C29U]
Second: GUUCCGUUGGCGUUAUGGUAUCGCGUCUCCUUCCUAAGGAGAUCACUGCGGGUUCGAGUCCCGUACGGAACG [A14U A21U C31U A43U G44C]
The yeast fitness of the first is higher: 0.538 for the first, at most 0.5 for the second.
